From ChEMBL document CHEMBL3603816, “Synthetic Small Molecules Derived from Natural Vitamin K Homologues that Induce Selective Neuronal Differentiation of Neuronal Progenitor Cells” (2015)
Activity calls are given as the source filed them. The calls are words filed in the database; no cut-off is given here.

Legend:
[1] = Induction of neuronal differentiation in mouse neuronal progenitor cells assessed as expression of Map2 at 1 uM treated for every second day for 4 days by real-time PCR method relative to control
[2] = tested on: Neuronal progenitor cell; assay: Induction of neuronal differentiation in mouse neuronal progenitor cells assessed as expression of Gfap at 1 uM treated for every second day for 4 days by immunofluorescence staining method; assay type: functional
Method in brief: (§1)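 Neural stem/progenitor cells dissociated from embryonic day 14 mouse cerebrum. Cultured 24 h after seeding, then given 1 μM analogue every second day for 4 days. Immunofluorescence with Map2 (neurons, red) and Gfap (astrocytes, green), nuclei counterstained with DAPI. Imaged by confocal laser microscopy; the legend states staining after 48 h.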

[3] = tested on: Neuronal progenitor cell; assay: Induction of neuronal differentiation in mouse neuronal progenitor cells assessed as expression of Map2 at 1 uM treated for every second day for 4 days by immunofluorescence staining method; assay type: functional
Method in brief: as §1

[4] = tested on: Neuronal progenitor cell; assay: Induction of neuronal differentiation in mouse neuronal progenitor cells assessed as relative ratio of expression of Map2/Gfap mRNA at 1 uM treated for every second day for 4 days by RT-PCR analysis; assay type: functional
Method in brief: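 E14 mouse cerebral progenitor cells, cultured 24 h, then treated with 1.0 × 10−6 M compound or ethanol for 4 days. mRNA extracted; Map2, Gfap and β-actin levels quantitated by real-time PCR, and the Map2/Gfap ratio calculated. Means of three independent experiments ± SD. Dunnett's t-test versus EtOH.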

Structure (SMILES) | fold change (FC) [1] | Activity [2] | Activity [3] | Activity [4]
CC1=C(C/C=C(\C)CC/C=C(\C)CC/C=C(\C)Cc2ccc3ccccc3c2)C(=O)c2ccccc2C1=O | 1.5 | inactive | Active | –
CC1=C(C/C=C(\C)CC/C=C(\C)CC/C=C(\C)Cc2cccc3ccccc23)C(=O)c2ccccc2C1=O | 1.5 | inactive | Active | –
C/C(=C\CO)CC/C=C(\C)Cc1cccc(C)c1 | – | inactive | Active | –
CC1=C(C/C=C(\C)CC/C=C(\C)CC/C=C(\C)Cc2ccccc2)C(=O)c2ccccc2C1=O | 1.5 | inactive | Active | –
C/C(=C\CO)CC/C=C(\C)CC/C=C(\C)Cc1ccccc1 | – | inactive | Active | –
CC1=C(C/C=C(\C)CC/C=C(\C)CC/C=C(\C)Cc2cccc(C)c2)C(=O)c2ccccc2C1=O | 1.5 | inactive | Active | Active
C/C(=C\CO)CC/C=C(\C)Cc1cccc2ccccc12 | – | inactive | Active | –
CC(C)=CCC/C(C)=C/CC1=C(C)C(=O)c2ccccc2C1=O | – | – | – | Active
C/C(=C\CO)CC/C=C(\C)Cc1ccc2ccccc2c1 | – | inactive | Active | –
C/C(=C\CO)CC/C=C(\C)CC/C=C(\C)Cc1ccc(-c2ccccc2)cc1 | – | inactive | Active | –
CC1=C(C/C=C(\C)CC/C=C(\C)Cc2cccc(C)c2)C(=O)c2ccccc2C1=O | 1.5 | inactive | Active | –
C/C(=C\CO)CC/C=C(\C)Cc1ccccc1 | – | inactive | Active | –
C/C(=C\CO)CC/C=C(\C)Cc1ccc(-c2ccccc2)cc1 | – | inactive | Active | –
C/C(=C\CO)CC/C=C(\C)CC/C=C(\C)Cc1ccc2ccccc2c1 | – | inactive | Active | –
CC(C)=CCC/C(C)=C/CC/C(C)=C/CC1=C(C)C(=O)c2ccccc2C1=O | – | – | – | Active
CC1=C(C/C=C(\C)CC/C=C(\C)Cc2ccc(-c3ccccc3)cc2)C(=O)c2ccccc2C1=O | 1.5 | inactive | Active | –
CC1=C(C/C=C(\C)CC/C=C(\C)Cc2cccc3ccccc23)C(=O)c2ccccc2C1=O | 1.5 | inactive | Active | –
C/C(=C\CO)CC/C=C(\C)CC/C=C(\C)Cc1cccc2ccccc12 | – | inactive | Active | –
CC1=C(C/C=C(\C)CC/C=C(\C)Cc2ccccc2)C(=O)c2ccccc2C1=O | 1.5 | inactive | Active | –
CC1=C(C/C=C(\C)CC/C=C(\C)CC/C=C(\C)Cc2ccc(-c3ccccc3)cc2)C(=O)c2ccccc2C1=O | 1.5 | inactive | Active | –
CC1=C(C/C=C(\C)CC/C=C(\C)Cc2ccc3ccccc3c2)C(=O)c2ccccc2C1=O | 1.5 | inactive | inactive | –
C/C(=C\CO)CC/C=C(\C)CC/C=C(\C)Cc1cccc(C)c1 | – | inactive | Active | –
